The sample as a whole holds a higher share of hits than the screen did.
T cruzi inh = blocks replication of Trypanosoma cruzi; T. cruzi beta-gal in NIH3T3, luminescence, 90 h; inhibition, % (test concentration not listed); 300,000 tested, 1.4% active; AID 1885;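 active means mean inhibition across valid replicates above about 55%, limit read from the data; inconclusive means mean below that limit but half or more replicates reach it; inactive means mean below it, under half of replicates reach it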;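 further: signal also drops with host cell toxicity which is not excluded here; higher percent means less beta-gal luminescence so fewer parasites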
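System: mouse NIH/3T3 fibroblasts infected with β-gal-expressing T. cruzi Tulahuen C4 / Input: NIH/3T3 cells, 5,000 per well / Buffer or medium: Low-serum DMEM with 2% FBS / Probe or stimulus: 5000 reporter trypomastigotes per well / Schedule: ≥90 h infection period, 3 h prior cell attachment / Measured by: GalScreen luminescence, 60 min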
MPTP block = blocks calcium-induced mitochondrial swelling; isolated mouse mitochondria, Ca2+ swelling absorbance, 30 min; inhibition, % at 10 µM; 360,000 tested, 1.4% active;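 active means inhibition of 50% or more, scaled per plate between neutral and stimulator controls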
Lmaj promast = inhibitors of Leishmania major promastigote growth; inhibition, % at 10 µM; Leishmania major promastigotes, resazurin fluorescence viability; AID 1063; 200,000 tested, 9% active; in the data active means inhibition above about 50%;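 further: promastigotes grown with compound for 44 hours at 28 °C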
DTT redox prof = compounds producing H2O2 with reducing agent – biochemical, NIH compound library profiling, artefact control for MLSCN library redox annotation, primary screen; DTT-dependent redox cycling H2O2, phenol red/HRP absorbance; 100% = 100 µM peroxide control, 0% = buffer; activation, % at 10 µM; 200,000 tested, 0.03% active;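 active means activation of at least 50% relative to the plate's high and low controls in the primary single-dose screen; inactive means activation below 50%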;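 further: compound incubated with DTT at 0.8 mM final as the reducing agent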
Lipid droplet = modulators of hepatic lipid droplet formation; AML12 mouse hepatocytes, oleate lipid droplets, BODIPY imaging; inhibition, % at 6.5 µM; 240,000 tested, 0.4% active; AID 1656;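 active means lipid droplet intensity inhibited by at least 50%, with more than 500 cells counted; inconclusive means wells with under 300 cells, treated as cytotoxic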
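Material: mouse AML12 hepatocyte cell line, fixed after treatment; Timing: compound with oleate, overnight; Technique: high-content imaging of BODIPY-stained droplets and DAPI nuclei; Probe or stimulus: oleate, 100 µM final; Dosing: compound at 6.5 µM only.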
Numbers stand for hits.

Screening CC(C)(C)N1C(=O)NC(=O)/C(=C\c2ccc3c(c2)CCN3CCCCl)C1=O returned T cruzi inh inactive, MPTP block inactive and Lipid droplet inactive.
Screening Oc1ccc(C(=C(Cl)Cl)c2ccc(O)cc2)cc1 returned T cruzi inh inactive and Lipid droplet inactive.
`COc1ccc(Br)cc1CN1CCN(CCO)CC1` gave T cruzi inh inactive, MPTP block inactive, Lmaj promast inactive and DTT redox prof inactive.
For C1=C(CCNCc2ccccc2)CCCC1 the results were T cruzi inh inactive, MPTP block inactive, Lmaj promast 73, DTT redox prof inactive and Lipid droplet inactive.
`Clc1ccc2c(c1)C(OC1CN3CCC1CC3)c1ccccc1CS2` (stereo not given) gave T cruzi inh inactive, MPTP block inactive, Lmaj promast 100, DTT redox prof inactive and Lipid droplet inactive.
Screening CCN1CCN(Cc2cc(Br)cc(Br)c2O)CC1 returned T cruzi inh inactive, MPTP block inactive, Lmaj promast 73, DTT redox prof inactive and Lipid droplet inactive.
`O=C1NC(=S)N(C2CC2)C(=O)/C1=C/c1ccc2c(c1)CCN2CCCCl` gave T cruzi inh inactive, MPTP block inactive, Lmaj promast 74, DTT redox prof inactive and Lipid droplet inactive.
Screening c1cncc(CNC2CCCCC2)c1 returned T cruzi inh inactive, MPTP block inactive and Lipid droplet inactive.
O=C(COc1ccc(Cl)cc1Cl)N1CCN(C/C=C/c2ccccc2)CC1 was read as T cruzi inh inactive, MPTP block inactive, Lmaj promast 89, DTT redox prof inactive and Lipid droplet inactive.
C=Cc1cc(OC)c2c(c1)c(=O)oc1c2cc(OC)c2c(O)ccc(C3OC(C)C(O)C(C)(O)C3O)c21 (stereo not given) was read as MPTP block inactive.
For CCN1CCN(Cc2cc(Br)ccc2O)CC1 the results were T cruzi inh inactive, MPTP block inactive, Lmaj promast 85, DTT redox prof inactive and Lipid droplet inactive.
For Fc1ccc(CNCCc2ccccc2)cc1 the results were T cruzi inh inactive, MPTP block inactive, Lmaj promast inactive, DTT redox prof inactive and Lipid droplet inactive.
C[C@@H]1CN([C@H](C)CO)C(=O)CCCn2cc(nn2)CO[C@H]1CN(C)C(=O)Oc1cccc2ccccc12 was read as MPTP block inactive.
C=CCN1C(=O)/C(=C/c2ccc3c(c2)CCCN3CCC)C(=O)NC1=S was read as T cruzi inh inactive, MPTP block inactive, Lmaj promast 91, DTT redox prof inactive and Lipid droplet inactive.
`O=C(CCCc1ccc(N(CCCl)CCCl)cc1)NCc1ccccc1` gave MPTP block inactive.
`O=C(COc1ccccc1)N1CCN(C2CC3CCC2C3)CC1` (stereo not given) gave T cruzi inh inactive, MPTP block inactive, Lmaj promast 72, DTT redox prof inactive and Lipid droplet inactive.
`CCCc1[nH]nc2c1C1(C(=O)N(Cc3ccccc3)c3ccccc31)C(C(=O)OC)=C(N)O2` (stereo not given) gave T cruzi inh inactive, MPTP block inactive, Lmaj promast 82, DTT redox prof inactive and Lipid droplet inactive.
`Clc1ccc(C(OCCN2CCCCC2)c2ccccc2)cc1` (stereo not given) gave MPTP block inactive.
`CC(=NCCO)c1c(O)n(C2CCCCC2)c(=O)[nH]c1=O` gave T cruzi inh inactive, MPTP block inactive, Lmaj promast inactive and DTT redox prof inactive.
`CCc1ccc(CN2CCN(Cc3cc(Br)ccc3O)CC2)cc1` gave T cruzi inh inactive, MPTP block inactive, Lmaj promast 81, DTT redox prof inactive and Lipid droplet inactive.
`CCC(=NCCCN(CC)CC)c1c(O)n(C2CCCCC2)c(=O)[nH]c1=O` gave T cruzi inh 66, MPTP block inactive, Lmaj promast 92 and DTT redox prof inactive.
Screening O=C(c1ccccc1)c1cn(CC(=O)N2CCCc3ccccc32)c2ccccc12 returned T cruzi inh inactive, MPTP block inactive, Lmaj promast 95, DTT redox prof inactive and Lipid droplet inactive.
`CCCc1[nH]nc2c1C1(C(=O)N(CC(N)=O)c3ccccc31)C(C(=O)OC)=C(N)O2` (stereo not given) gave T cruzi inh inactive, MPTP block inactive, Lmaj promast inactive and DTT redox prof inactive.
`O=C(COc1ccc(Br)cc1)N1CCN(C2CCCC2)CC1` gave T cruzi inh inactive, MPTP block inactive, Lmaj promast 93, DTT redox prof inactive and Lipid droplet inactive.
Screening CCC(=NCc1ccco1)c1c(O)n(C2CCCCC2)c(=O)[nH]c1=O returned T cruzi inh inactive, MPTP block inactive, Lmaj promast 60 and DTT redox prof inactive.
`O=C(COc1ccc(Br)cc1)N1CCN(Cc2c[nH]c3ccccc23)CC1` gave T cruzi inh inactive, MPTP block inactive, Lmaj promast inactive, DTT redox prof inactive and Lipid droplet inactive.
Screening c1ccc(Cn2ccnc2)cc1 returned T cruzi inh inactive, MPTP block inactive, Lmaj promast inactive, DTT redox prof inactive and Lipid droplet inactive.
Screening CN1CCN(CCOC2c3ccccc3CSc3ccc(Cl)cc32)CC1 (stereo not given) returned T cruzi inh inactive, MPTP block inactive, Lmaj promast 99, DTT redox prof inactive and Lipid droplet inactive.
Screening CC(C)c1cccc(C(C)C)c1OCCn1ccnc1 returned T cruzi inh inactive, MPTP block inactive, Lmaj promast 94, DTT redox prof inactive and Lipid droplet inactive.
`Cc1ccccc1N1CCN(C2CCCN(C(=O)COc3ccccc3)C2)CC1` (stereo not given) gave T cruzi inh inactive, MPTP block inactive and Lipid droplet inactive.
`Cc1ccc(OCC(=O)N2CCN(C3CCC(c4ccccc4)CC3)CC2)cc1` (stereo not given) gave T cruzi inh inactive, MPTP block inactive, Lmaj promast 57, DTT redox prof inactive and Lipid droplet inactive.
For CN1CCN(C(=O)COc2ccc(Oc3ccccc3)cc2)CC1 the results were T cruzi inh inconclusive, MPTP block inactive, Lmaj promast inactive, DTT redox prof inactive and Lipid droplet inactive.
Screening C=CCN1C(=O)/C(=C\c2ccc(N3CCOCC3)o2)C(=O)NC1=S returned T cruzi inh inactive, MPTP block inactive, Lmaj promast inactive, DTT redox prof inactive and Lipid droplet inactive.
Screening CN(c1ccc(OCC(=O)N2CCN(C/C=C/c3ccccc3)CC2)cc1)S(=O)(=O)c1cccs1 returned T cruzi inh inactive, MPTP block inactive and Lipid droplet inactive.
Screening COc1cc(Br)cc(CN2CCN(C)CC2)c1O returned MPTP block inactive, Lmaj promast 76, DTT redox prof inactive and Lipid droplet inactive.
O=C(CCC(=O)N1CCC2(CC1)OCCO2)Nc1nnc(C2CCCCC2)s1 was read as T cruzi inh inactive, MPTP block inactive and Lipid droplet inactive.
`CCN(CC)CCCN=C(C)c1c(O)n(C2CCCCC2)c(=O)[nH]c1=O` gave T cruzi inh 65, MPTP block inactive, Lmaj promast 93, DTT redox prof inactive and Lipid droplet inactive.
